Laboratory results from ChEMBL document CHEMBL4513216, “Probing the Open Global Health Chemical Diversity Library for Multistage-Active Starting Points for Next-Generation Antimalarials” (ACS Infect Dis, 2020).

Experiment: Toxicity liver stage against HepG2, at 10uM
Format: cell-based
Set-up: test concentration 10 uM, cell line HepG2-A16-CD81EGFP
Details: human, HepG2-A16-CD81EGFP cells; read-out: INHIBITION
Outline: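 Uninfected HepG2-A16-CD81EGFP cells, 3 × 10^3 per well, 1536-well, plated on prespotted compound at 10 μM final, parasite-free screening media added to match infected plates; puromycin 10 μM positive, DMSO 0.5% negative; run in parallel with 48 h PbLuc assay at 37 °C, 5% CO2; viability by CellTiter-Glo luminescence, normalized to controls.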

Compound	cytotoxicity at 10 µM [%]
COCCOCC(=O)N(Cc1cccc(C)c1)C(C)C	-12.4
CCN(Cc1ccoc1)c1ncc(S(N)(=O)=O)s1	5.73
COCC1CN(Cc2cc(C)on2)Cc2cn(CC3CCCC3)nc21 (configuration not stated)	6.4
Cc1nc(C2(O)CCCNCC2)sc1CCOc1ccccc1 (configuration not stated)	-28.5
CC(C)CCN1CCC2(CC1)CN(C(=O)c1cnccn1)CCO2	-12.6
Cc1nn(C)c(N(C)C)c1CNCc1cccnc1-n1cncn1	-0.313
CC(C)Cc1ncc2c(n1)CN(c1nccc(NC(C)C)n1)C2	-10.7
CCc1ccc2nc(C)cc(C(=O)NC3CCCCNC3=O)c2c1 (configuration not stated)	-8.48
Cc1noc(C)c1CN1CCO[C@H]2CN(C3CCOCC3)C[C@H]21	-1.41
CN(C)CCCN(Cc1ccco1)Cc1ccnn1C1CCCCO1 (configuration not stated)	-2.52
O=C1NCCCCC1NC(=O)C1(Oc2ccc(Cl)cc2)CCNCC1 (configuration not stated)	-6.21
CN1CCN(S(=O)(=O)c2cccc(F)c2)c2cnccc21	-2.95
CCN(CC)S(=O)(=O)c1ccc2c(c1)N(Cc1ccccn1)C(=O)CS2	3.51
CN(C)CCOCc1cncc2c1CCN(C1CCOC1)C2 (configuration not stated)	9.68
Cc1ccc(NC2CCN(C(=O)CCc3ccccc3)CC2)nn1	-10.5
O=C(NCc1cn2c(n1)CN(Cc1cccc(F)c1)CC2)C1CCC1	8.79
Cc1cccc2nc(C(=O)N3CCC(Nc4cccnn4)CC3)cn12	-0.77
CN1CC(C(=O)N2CCN(c3cccc(Cl)c3)C(=O)C2)NC1=O (configuration not stated)	-3.94
COCc1ncc(CN(CCN(C)C)Cc2ccc(C)s2)cn1	-57.1
Cc1cc(C[S+]([O-])Cc2ccccc2C)no1 (configuration not stated)	9.13
CCn1c(C2CCN(C(=O)CCc3cc(Cl)no3)CC2)nn(C)c1=O	-7.09
Cc1csc(N2CCC(NCC3(O)CCc4ccccc43)CC2)n1 (configuration not stated)	0.455
COc1ccccc1C1SCC(=O)Nc2c1c(=O)[nH]n2C1CCOCC1 (configuration not stated)	-5.43

Compound	cytotoxicity at 10 µM [%]
c1cc(CN2CCN3C[C@H](Oc4cncnc4)C[C@H]3C2)ccn1	-108
Cc1ccc(C)c(Oc2ccc(CNC(=O)C3CCS(=O)(=O)C3)cn2)c1 (configuration not stated)	-3.98
CCc1n[nH]c(C2CN(C(=O)c3cncnc3CC)CCO2)n1 (configuration not stated)	-5.65
O=c1cnc2ccccc2n1CCCn1ccnc1	-3.85
Cc1ccc(CN2C[C@H]3CN(Cc4ccccc4Cl)CCN3C2=O)cc1	-10.3
CS(=O)(=O)NCCCNC(=O)c1cccnc1O	-17.7
CC(NC(=O)c1ccnc(C2CC2)n1)C1(N2CCOCC2)CCCC1 (configuration not stated)	4.21
CNc1cc(C)nc(N2CCC3(CC2)[C@H](O)C[C@@H]3OCCN(C)C)n1	-1.26
O=C(Nc1ccc(F)cc1)C1CNCCN1C(=O)CCO (configuration not stated)	1.93
CCCNCc1cn(Cc2ccccc2)nc1-c1cccnc1	5.13
CN1C(=O)C2(CCNCC2)c2cc(F)ccc21	-115
O=C(CCc1ccc(Cl)cc1)NC1CCN(c2cccc(F)c2)CC1	-5.99
Cc1csc(CCCNC(=O)NC2CC(=O)N(C(C)(C)C)C2)n1 (configuration not stated)	-8.88
Cc1ccc(C(C)NCc2c(C(C)C)nn(C)c2N2CCOCC2)o1 (configuration not stated)	-4.79
COCC(=O)N1CCC(c2csc(NC(C)=O)n2)CC1	-28.6
Cn1ncc2c(=O)[nH]c(N3CCCC3c3cccc(Cl)c3)nc21 (configuration not stated)	19.6
CCNC(=O)CCN1CCCC1c1cccc2c1OCCO2 (configuration not stated)	-4
COc1ccc(C[C@H]2CN(C3CCOCC3)CC[C@@H]2OCC2CC2)cc1	2.38
N#Cc1cccnc1N1CCCN(CC(=O)N2CCNC(=O)C2)CC1	4.07
Cc1ccc(OC2(C(=O)O)CCN(C(=O)c3ccoc3C)CC2)cn1	-1.56
CC(SCCS(C)(=O)=O)c1nc(Cc2ccccc2)no1 (configuration not stated)	2.25
N#CCCCS(=O)(=O)NC(=O)c1ccccc1F	0.749
CCn1nc2c(cc1=O)CN(Cc1nc(-c3cccs3)no1)CC2	-8.99

Compound	cytotoxicity at 10 µM [%]
CC(C)CCN(C(=O)Nc1cccc(C(=O)N(C)C)c1)C1CC1	-14.2
c1cnc(N2CCC3(CCN(CC4CCOCC4)CC3)C2)nc1	1.29
Cc1nn2cccnc2c1C(=O)NCc1ccccc1OCC1CC1	-48.4
COc1c(C2CCCN2CC(=O)N2CCCCC2)c(C)nn1C (configuration not stated)	0.113
O=C(NCCNS(=O)(=O)c1ccc2c(c1)CCC2)c1ccccc1	9.36
NCC(CO)Cc1ccc(C(F)(F)F)cc1 (configuration not stated)	4.42
COCCN1CCN(Cc2nc(-c3ccoc3)no2)CC1	16
Cc1nc(C)n(CC2CN(Cc3cccc(C(N)=O)c3)CCO2)n1 (configuration not stated)	6.2
Cc1csc(C(C#N)C(=O)NCc2ccccc2)n1 (configuration not stated)	4.02
COC(=O)CN(Cc1ccccc1C)C(=O)CCCNC(=O)C1CC1	-13.4
CC(C)[C@H]1CN(CCCO)C[C@@H]1NC(=O)CCC(F)(F)F	-0.6
CCC1=N[C@@]2(CC[C@@H]3CN(S(=O)(=O)CC(C)C)C[C@@H]32)C(=O)N1CC	0.167
CC(C)(C)CN[C@@H]1CO[C@H](CNC(=O)c2cccs2)[C@H]1O	-4.23
CN(C)C(=O)C1CN(c2ncccn2)CCN1C (configuration not stated)	-0.419
CCc1cnccc1C(=O)NC1CCN(C(=O)OC)CC1	9.09
Cc1cccc(C(=O)Nc2cccc3c2CCCC3)n1	-2.35
c1ccc(OCCCNCCn2cccn2)cc1	-5.46
Cc1nn(C)c(N2CCOCC2)c1CNC1CCN(C2CC2)CC1	-3.96
CC(C)(C)CC(=O)Nc1ccc(S(C)(=O)=O)nc1	-3.05
COc1cc(N2CCC3(CCCN3Cc3ccn(C)n3)CC2)ncn1	4.89
Cc1ncsc1CN1CC[C@H]2OCC[C@@]2(C(=O)N(C)C)C1	2.93
COc1ccc(C(=O)N2C[C@@H](C(=O)O)[C@H](c3ccccc3)C2)c(O)c1	-2.14
Cc1ccn(Cc2nc(CC(C)C)no2)c(=O)c1	6.21

Compound	cytotoxicity at 10 µM [%]
CC(C)(C)CC(=O)NC[C@H]1OC[C@@H](NC2CCC(F)(F)CC2)[C@@H]1O	-1.23
Cc1nc(C2CCCN(C(=O)c3cc(C(C)(C)C)on3)C2)no1 (configuration not stated)	-11.9
CCc1cnc(NCCCOC2CCCC2)nc1	-0.0184
CCCc1nnc(NC(C)c2ccc3c(c2)OCCO3)o1 (configuration not stated)	0.965
Cc1nc(CN2C(=O)C[C@@H]3[C@@H]2CCN3C(=O)C2CCOCC2)cs1	-10.8
Cc1nn(C)cc1Cn1c(=O)c(C)nc2ccccc21	-1.21
CC(C)n1cc(S(=O)(=O)N2CCCCC2)cn1	2.53
CCc1nc(NCC(=O)N2CCOCC2)c2c(n1)c(C)nn2CC	7.05
Cc1nc(CN2CCCn3c(nc(Cn4ccnc4)cc3=O)C2)cs1	-5.67
Cc1cccc(N(C)Cc2nc3c(cnn3C)c(=O)[nH]2)c1C	-9.23
CC(C)N1CCc2nnc(COc3cncnc3)n2CC1	2.7
CCCn1cnnc1CNC1CCCC1	-2.27
Cc1noc(C)c1CN1CCCC2(CCN(C(=O)N3CCOCC3)C2)C1 (configuration not stated)	3.35
Cc1noc([C@@H]2C[C@@H]3CCN(CC4CCOCC4)C[C@H]3O2)n1	-130
Cc1nsc(NC(=O)NC2(CN3CCOCC3)CCCC2)n1	3.89
CCCOCCNc1nc2c(s1)c(C)nn2C	-15.9
CC(CCS(C)(=O)=O)NC(=O)NCc1ccc2c(c1)CCC2 (configuration not stated)	-143
CC(c1ccccc1)n1cc2nc(N(C)C)[nH]cc-2c1=O (configuration not stated)	-25.5
CN(CC(=O)N1CCOCC(CO)C1)Cc1ccc(F)cc1 (configuration not stated)	-2.82
NCC1CN(C(=O)c2cccc(-n3cccn3)c2)CCO1 (configuration not stated)	-1.56
CC(NC(=O)C1CCCC1)c1nc(-c2ccccc2)c[nH]1 (configuration not stated)	6
CC1CCN(C(=O)[C@@H]2CC[C@@H]3[C@@H](CCN3c3ncc(F)cn3)O2)CC1	-0.359
Clc1cccc2c3c([nH]c12)CCN(Cc1cc2n(n1)CCNC2)C3	-0.735

Compound	cytotoxicity at 10 µM [%]
CC(=O)N1CCc2[nH]nc(C(=O)N3CC=CC3)c2C1	-108
O=C(Nc1cn[nH]c1)c1ccncc1	-6.01
Cc1cnc(CN(C)C2CCN(CC(=O)Nc3c(C)n[nH]c3C)C2)o1 (configuration not stated)	-6.38
CCc1ncnc(N2CCOCC2C(N)=O)c1F (configuration not stated)	-4.73
Cc1cnn(CC2CN(Cc3cccc(OCC(N)=O)c3)CCO2)c1 (configuration not stated)	-7.18
Cc1nn(C)c(C)c1C(=O)N1CCN(C(=O)CCC2CCCCC2)CC1	-5.47
O=C1NCC2(CCCN(Cc3ccccc3F)C2)Oc2ccccc21 (configuration not stated)	6.12
CCOCC1CN(c2ccncn2)Cc2cnn(CC3CC3)c21 (configuration not stated)	6.38
Cc1ccccc1-c1cc(NC(=O)NC2CCC(O)CC2)n(CCO)n1 (configuration not stated)	1.09
COc1ccc(Oc2cncc(C3CCCN3C(C)=O)n2)cc1 (configuration not stated)	2.86
O=C(O)c1cc2c(nc1N1CCCC1)CCN(C1CCOCC1)CC2	3.02
CC(O)CN1CCC(CN(C)Cc2ccc(C#N)cc2)CC1 (configuration not stated)	0.788
Cc1cc(C(=O)Nc2cccn(Cc3ccc(F)cc3)c2=O)on1	5.38
CCOc1ccc(OCc2nc3c(c(=O)[nH]2)CCNC3)cc1	8.55
COc1ccc(-c2nc(C#N)c(N(C)C)o2)cc1S(=O)(=O)N1CCCC1	-0.773
OC(CN(Cc1ccccc1)Cc1cscn1)c1ccco1 (configuration not stated)	5.04
Cc1cccc(C(=O)N2CCc3c(COCC4CC4)cncc3C2)n1	-80.1
Fc1ccc(C2CN(c3ncnc4nc[nH]c34)CCO2)cc1 (configuration not stated)	13.1
CN1CCN(Cc2ccsc2)Cc2cccnc21	-77.9
Cc1ccc(C(=O)Nc2nnc(CC(C)C)s2)c(-n2cnnn2)c1C	-147
